Screening results as filed in PubChem BioAssay.
KLK7 zymogen act: activators of human kallikrein-7 zymogen; purified proKLK7, EDANS-DABCYL substrate fluorescence; 100% is mature enzyme control, 0% vehicle; activation, % at 7 µM; 0.9% of 370,000 active; AID 652039;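 active = activation above the mean of all tested compounds plus 3 SD, computed per campaign excluding outliers beyond control limits, cut at about 13% in these data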
Tn6 DDE FP: inhibitors of Tn6 peptide binding to human fibrin DD(E) | Fibrin DD(E) TRITC-Tn6 fluorescence polarization displacement | P02675 | inhibition, % at 8.3 µM | 0.21% of 370,000 active;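 active = inhibition above a per-campaign cutoff: mean of compounds within control limits plus 3 SD, cut at about 15% in these data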
Neddyl block: inhibitors of human cullin neddylation; 0.58% of 360,000 active; TR-FRET cullin neddylation, biochemical; AID 651699; calls only at 25 µM; P61081+Q13564; in the data active = inhibition above about 36%
Target sequence (P61081 whole entry, looked up): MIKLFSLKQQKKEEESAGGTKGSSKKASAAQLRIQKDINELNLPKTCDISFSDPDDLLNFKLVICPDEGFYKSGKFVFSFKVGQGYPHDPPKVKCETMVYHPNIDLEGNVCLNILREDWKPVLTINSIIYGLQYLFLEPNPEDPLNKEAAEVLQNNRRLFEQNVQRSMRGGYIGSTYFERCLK
Target sequence (Q13564 whole entry, looked up): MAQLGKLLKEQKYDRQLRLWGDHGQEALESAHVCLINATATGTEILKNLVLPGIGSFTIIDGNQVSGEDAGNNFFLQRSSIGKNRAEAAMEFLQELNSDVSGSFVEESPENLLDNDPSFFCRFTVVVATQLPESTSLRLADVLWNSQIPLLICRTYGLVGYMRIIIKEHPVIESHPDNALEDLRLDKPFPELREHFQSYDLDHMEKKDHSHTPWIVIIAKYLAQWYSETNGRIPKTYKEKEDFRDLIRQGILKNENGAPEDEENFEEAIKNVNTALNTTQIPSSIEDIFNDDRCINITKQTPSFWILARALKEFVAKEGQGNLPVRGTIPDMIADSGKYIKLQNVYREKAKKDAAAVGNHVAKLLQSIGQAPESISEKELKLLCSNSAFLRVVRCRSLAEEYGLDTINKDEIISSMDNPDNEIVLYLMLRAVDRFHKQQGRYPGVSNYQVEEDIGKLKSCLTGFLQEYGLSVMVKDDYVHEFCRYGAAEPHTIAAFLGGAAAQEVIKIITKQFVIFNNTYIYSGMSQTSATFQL
DDE Tn7 FP inh: disrupts Tn7 cyclic peptide binding to fibrin D-Dimer-E complex; P02675; FP displacement of FITC-Tn7 peptide from fibrin DD(E); 0% = median of compound wells per plate; inhibition, % at 8.3 µM; 0.13% of 370,000 active;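 active = inhibition above the mean of compounds falling within the control limits plus 3 SD of them, cut at about 14% in these data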
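Test system – human fibrin DD(E) · Times – 10 min preincubation, 3 h with tracer, room temperature · Detection – fluorescence polarization of the labelled Tn7 tracer · Measure – percent inhibition normalized to high-control wells · Benchmarks – high control wells with 10 µM unlabelled Aha-Tn7 peptide (full inhibition) · Repeats – singlicate testing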
MT1-MMP act inh: blocks activation of human MT1-MMP. P50281. HT1080 RFP-PRO-GFP cells, GFP/RFP ratio fluorescence, overnight; percent of plate control window, DMSO zero. GFP/RFP ratio change, % at 20 µM. 0.061% of 360,000 active;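 active = GFP/RFP ratio change of at least 30% with cell ATP level not reduced by more than half and red fluorescence within 50% of control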
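Assay system: HT1080 RFP-PRO-GFP cells. Benchmarks: DMSO vehicle wells and RFP-L50D-GFP reporter cell wells. Times: overnight cell settling, then overnight compound exposure, 37 °C, 5% CO2. Compound: 20 µM single dose, 1% DMSO. Read-out basis: GFP/RFP fluorescence ratio.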
SKN-1 inh: blocks SKN-1 activity in C. elegans. AID 624304. C. elegans VP596 Pgst-4::GFP/RFP ratio, acrylamide-induced, 24 h. inhibition, % at 21.8 µM. 0.49% of 360,000 active;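 active = interference check ratio from 0.5 to 1.5 plus GFP to RFP signal ratio inhibition reaching or exceeding a fixed threshold, cut at about 30% in these data, passing the limit was not always enough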
Neddyl inh conf: cullin neddylation inhibition, confirmation; shares compounds with Neddyl block; 13% of 1,800 active; calls only at 25 µM; TR-FRET cullin neddylation biochemical assay; AID 652217; in the data active = inhibition above about 40%;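 also: neddylation substrate is the cullin 1 ring ligase complex with SKP2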
proKLK7 act conf: confirmation of human kallikrein-7 zymogen activators. shares compounds with KLK7 zymogen act. purified proKLK7, EDANS-DABCYL substrate fluorescence; scaled: vehicle 0, mature enzyme 100. activation, % at 7 µM. 68% of 3,200 active. AID 686949;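 active = activation, as change over the incubation, above the mean of all tested compounds plus 3 SD, cut at about 13% in these data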
EDANS-DABCYL int: fluorescence interference counter-screen for KLK7 activators; shares compounds with KLK7 zymogen act; EDANS-DABCYL substrate fluorescence interference, no enzyme, 4 h; solvent 0%, active enzyme control 100%; activation, % at 7 µM; 80% of 3,200 active;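 active = activation above the all-compound mean plus 3 SD, ignoring values outside control-based bounds, cut at about 4.8% in these data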;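 also: value is the 4 h activation minus the activation read at time zero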
K7 EDANS ctr: EDANS fluorescence interference in dose response, no enzyme. shares compounds with KLK7 zymogen act. EC50, µM. AID 720493. EDANS-DABCYL peptide fluorescence interference. 20% of 250 active;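 active = compounds that raise the fluorescence signal in this interference counterscreen, with EC50 at or below 10 µM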;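 also: intact quenched peptide substrate alone read at 355 nm excitation and 520 nm emission; signal is fluorescence gain from T0 to T4 after four hours at room temperature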
DDE Tn7 confirm: confirmation of inhibitors of Tn7 binding to human fibrin DD(E). AID 720628. inhibition, % at 8.3 µM. FP displacement of TRITC-Tn7 peptide from DD(E); 0% set at plate's compound-well median. 5% of 460 active. shares compounds with DDE Tn7 FP inh;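 active = inhibition above the campaign cutoff, the mean of compounds within control limits plus 3 SD, cut at about 14% in these data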;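 also: displacers lower polarization since freed probe rises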
DDE Tn7 FP ctr: counter-screen hit for Tn7 peptide-fibrin DD(E) binding disruption; shares compounds with DDE Tn7 FP inh; TRITC-Tn7 probe displacement, fluorescence polarization; inhibition, % at 8.3 µM; 3% of 460 active; AID 720633;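 active = inhibition above the cutoff, the mean of compounds lying between the control bounds plus 3 SD of those compounds, cut at about 17% in these data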
Tn6 DDE ctr: DD(E)-Tn6 binding inhibition, counter-screen; shares compounds with Tn6 DDE FP; Fibrin DD(E), TRITC-Tn6 fluorescence polarization displacement; 0% = median of compound wells, not DMSO; inhibition, % at 8.3 µM; 2% of 680 active; AID 720621;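 active = inhibition above the mean of test compounds lying between the control limits plus 3 SD of those, cut at about 14% in these data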
DDE Tn6 confirm: confirmation of inhibitors of Tn6 binding to human fibrin DD(E). shares compounds with Tn6 DDE FP. FP displacement of TRITC-Tn6 peptide from DD(E); 0% = per-plate median of test wells. inhibition, % at 8.3 µM. 10% of 680 active. AID 720631;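 active = inhibition above the mean of compounds lying within the control limits plus 3 SD, cut at about 16% in these data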
Each line names hits and unclear results; the compound was inactive in the other large screens (follow-up assays come after a bar, where shown). In the library only some 2.2% were active in any assay of this set; here they are far more common.

Clc1cccc(CN2CCc3c([nH]c4ccccc34)C2)c1	Neddyl block active | Neddyl inh conf inactive
CCN(CC)Cc1c(O)ccc2c(-c3ccccc3)cc(=O)oc12	KLK7 zymogen act 22, Neddyl block active | Neddyl inh conf inactive | proKLK7 act conf 23 | EDANS-DABCYL int 29
COc1cc(OC)cc(-c2nc(-c3cccs3)no2)c1	none
C/C(=N\NC(=O)c1cccnc1)c1c(O)cc(C)oc1=O	none
C=CCn1c(SC(C)C(=O)NC2CC2)nnc1-c1ccoc1C (stereo not drawn)	none
COc1cc2c(cc1OC)CN(CC(O)c1ccccc1)CC2 (stereo not drawn)	KLK7 zymogen act 96 (not shown: Neddyl block) | proKLK7 act conf 56 | EDANS-DABCYL int 74
COc1ccc(-c2ccc(C(=O)NC3CCCCC3)c3occc23)c(C)c1	Neddyl block active, DDE Tn7 FP inh 15.8 | Neddyl inh conf inactive | DDE Tn7 confirm inactive | DDE Tn7 FP ctr inactive
O=S(=O)(c1cccc(-c2cn3cccnc3n2)c1)N1CCCCCC1	none (not shown: Neddyl block)
NNC(=O)c1ccc(CSc2cccc3cccnc23)cc1	KLK7 zymogen act 13, Neddyl block active | Neddyl inh conf active | proKLK7 act conf inactive | EDANS-DABCYL int inactive
O=C1Nc2ccc(S(=O)(=O)N3CCCC3C(=O)O)c3cccc1c23 (stereo not drawn)	none
COc1ccc2oc(=O)c(-c3nnc(NCc4ccco4)s3)cc2c1	KLK7 zymogen act 35.4, Neddyl block active | Neddyl inh conf inactive | proKLK7 act conf inactive | EDANS-DABCYL int inactive
CCOC(=O)c1c(NC(=O)COC(=O)c2nccnc2N)sc(C(=O)N(C)C)c1C	KLK7 zymogen act 43, Neddyl block active | Neddyl inh conf inactive | proKLK7 act conf 42 | EDANS-DABCYL int 46
Cc1ccc(-c2nc(=S)c3c(n2CCN2CCOCC2)CC(C)(C)OC3)cc1	SKN-1 inh 35.7
C/C(=N\NC(=O)c1csc(C)c1C)c1ccc(Cl)s1	none
Cc1cc(C)c2cc3c(ccn3C3OC[C@H](O)[C@H](O)[C@H]3O)cc2n1 (stereo partly drawn)	KLK7 zymogen act 23 | proKLK7 act conf 48 | EDANS-DABCYL int 47
CCOC(=O)N1CCN(C(=O)CSc2ccc3nnc(-c4ccccn4)n3n2)CC1	Neddyl block active | Neddyl inh conf inactive
O=C(N[C@H](C(=O)N1CCC[C@H]1C(=O)NCCc1ccccc1Cl)C1CCCCC1)C1CC1	none (no result: Neddyl block, MT1-MMP act inh, SKN-1 inh)
CCN1C(=O)c2cccc3c(S(=O)(=O)Nc4ccccc4OC)ccc1c23	none
NC1=Nc2cccc3cccc1c23	KLK7 zymogen act 52.8, Tn6 DDE FP 37.9, Neddyl block active | Neddyl inh conf inactive | proKLK7 act conf 25.0 | EDANS-DABCYL int 27.2 | Tn6 DDE ctr inactive | DDE Tn6 confirm 45.8
CCCCOc1ccc(S(=O)(=O)N2CCN(c3ccc(N4CCN(CC)CC4)nn3)CC2)cc1	Neddyl block active | Neddyl inh conf inactive
Oc1cnc2ccccc2c1CN1CCOCC1	KLK7 zymogen act 15, Neddyl block active | Neddyl inh conf inactive | proKLK7 act conf inactive | EDANS-DABCYL int 6.9
Cc1ccc(NC(=O)CCC2CC(C)(C)OC2=O)cc1 (stereo not drawn)	none
CCN(CC)c1ccc(NC(=O)Nc2ccc(C(C)=O)cc2)cc1	none
COc1ccc(Cl)cc1NC(=O)Cn1nnc(C(=O)NCc2ccc3c(c2)OCO3)c1N	Neddyl block active | Neddyl inh conf inactive
C=CCOc1c2ccc(C(=O)NCc3ccc(OC)cc3)cc2nn1C	none (not shown: Neddyl block)
COc1cccc(/C=N/NC(=O)c2ccc3nc[nH]c3c2)c1O	none
Cc1ccc2nc(-c3ccc(NC(=O)CSc4nnc(-c5cccc(Cl)c5)n4Cc4ccco4)cc3)sc2c1	KLK7 zymogen act 70 (no result: Neddyl block, MT1-MMP act inh, SKN-1 inh) | proKLK7 act conf inactive | EDANS-DABCYL int inactive
Cc1cccn2c(=O)c3cc(C(=O)NCCN4CCOCC4)n(C)c3nc12	KLK7 zymogen act 19 (not shown: Neddyl block) | proKLK7 act conf inactive | EDANS-DABCYL int inactive
N#CCC(=O)Nc1ccc(C(=O)NCC2(N3CCOCC3)CCCCC2)cc1	none
COC(=O)c1ccc(C(=O)OC)c(NC(=O)/C=C/C(=O)O)c1	KLK7 zymogen act 16, Neddyl block active | Neddyl inh conf inactive | proKLK7 act conf inactive | EDANS-DABCYL int inactive
COc1ccc(-c2nc(=S)c3c(n2CCN2CCOCC2)CC(C)(C)OC3)cc1	none
CC1CC(C)(C)NC(=S)N1CCCC(=O)Nc1ccc(Br)cc1 (stereo not drawn)	none
COc1ccc(OC(=O)COc2ccc(C)cc2)cc1	none
Cc1ccccc1C(C(=O)NCc1ccco1)N(CC1CCCO1)C(=O)Cn1nnc2ccccc21 (stereo not drawn)	Tn6 DDE FP 19 | Tn6 DDE ctr inactive | DDE Tn6 confirm inactive
Cc1nc2ccccn2c1C(=O)NCCCN1CCOCC1	none
Cc1cc(NC(=O)Nc2ccc(Cl)c(Cl)c2)no1	none
